Assay results taken from ChEMBL document CHEMBL1132244, “Benzodiazepine receptor ligands. 4. Synthesis and pharmacological evaluation of 3-heteroaryl-8-chloropyrazolo[5,1-c][1,2,4] benzotriazine 5-oxides” (J Med Chem, 1999).

Tests used:
Mus musculus [1] = experiment: Antianxiolytic activity in mice as no of crosses on light/dark box at 100 mg/kg 13c and 1 mg/kg Diazepam; type: functional
Mus musculus [2] = experiment: Muscle relaxant effect in rotarod test at 100 mg/kg 13c and 0.3 mg/kg Diazepam; type: functional
Mus musculus [3] = experiment: Muscle relaxant effect in rotarod test at 100 mg/kg 13c and 1 mg/kg Diazepam; type: functional
Mus musculus [4] = experiment: Antianxiolytic activity in mice as percent time in light of light/dark box at 100 mg/kg 13c and 1 mg/kg Diazepam; type: functional
Mus musculus [5] = experiment: Anticonvulsant activity against PTZ induced seizures in mice at 100 mg/kg dose with 0.3 mg/kg Diazepam; type: functional
Mus musculus [6] = experiment: Anticonvulsant activity against PTZ induced seizures at 100 mg/kg dose with 1 mg/kg Diazepam; type: functional
[7] = target: T1, GABA-A receptor; anion channel (Bos taurus) (UniProt P10063+P08220+P20237+P08219+P10064+P22300); experiment: Percentage inhibition of [3H]Ro-151788 binding to GABA-A central benzodiazepine receptor in bovine brain membrane at 10 uM; type: cell membranes
Summary of the method: (§1)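 Washed bovine cerebral cortex membranes, with endogenous GABA removed by Triton X-100/37 °C washes, incubated with ~0.2 nM [3H]Ro15-1788 (Kd 0.60 nM) in 50 mM Tris-citrate pH 7.4 for 90 min at 0 °C, then filtered. Nonspecific binding defined with 10 μM diazepam. Screening at 10 μM; Ki from IC50 by Cheng–Prusoff; five determinations, mean ± SEM.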

[8] = target: GABA-A receptor; anion channel; experiment: Displacement of [3H]Ro-151788 from GABA-A benzodiazepine receptor of bovine brain membranes; type: cell membranes, Bos taurus; summary of the method: as §1
[9] = target: T1, GABA-A receptor; anion channel (Bos taurus); experiment: Percentage inhibition of [3H]Ro-151788 binding to GABA-A benzodiazepine receptor in bovine brain membrane at 10 uM; type: cell membranes; summary of the method: as §1
Mus musculus [10] = experiment: (§2) Anticonvulsant activity against MES-induced hindlimb extension at 100 mg/kg dose; type: functional
Mus musculus [11] = experiment: (§3) Anticonvulsant activity against MES-induced hindlimb extension at 30 mg/kg dose; type: functional
Mus musculus [12] = experiment: Antianxiety activity was measured based on light/dark box thus calculated no of crosses of mice at 100 mg/kg dose; type: functional
Summary of the method: (§4)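 Male Swiss-Webster mice, 22–26 g, dosed orally with drug or 1% CMC vehicle (10 mL/kg), placed 30 min later in the centre of the lit side of a two-compartment light/dark box (60-W bulb 400 mm above the white floor). Time in the lit side and number of crossings counted over 5 min. Student's t-test.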

Mus musculus [13] = experiment: Antianxiety activity was measured based on light/dark box thus calculated no of crosses of mice at 30 mg/kg dose; type: functional; summary of the method: as §4
Mus musculus [14] = experiment: as §2; type: organism-based; design: dose 100 mg/kg; conditions: in vivo
Summary of the method: (§5)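 Male Swiss-Webster mice (22–26 g) received drug in 1% CMC (10 mL/kg) 30 min before maximal electroshock through transcorneal electrodes (40 mA, 50 Hz, 0.2 s). The end point was tonic hindlimb extension, and lethality was also noted. The incidence of non-convulsing mice was analysed by χ² test.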

Mus musculus [15] = experiment: Muscle relaxant effect measured by rotarod test at 100 mg/Kg dose in mice; type: functional
Summary of the method: (§6)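 Motor coordination on the rota rod in male Swiss-Webster mice (22–26 g) after oral dosing in 1% CMC (10 mL/kg), tested 30 min post-dose. Student's t-test.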

Mus musculus [16] = experiment: as §3; type: ADME, organism-based; design: dose 30 mg/kg; conditions: in vivo; summary of the method: as §5
Mus musculus [17] = experiment: Muscle relaxant effect measured by rotarod test at 300 mg/Kg dose in mice; type: functional; summary of the method: as §6
Mus musculus [18] = experiment: Antianxiety activity was measured based on light/dark box thus calculated % time in light of mice at 100 mg/kg dose; type: functional; summary of the method: as §4
Mus musculus [19] = experiment: Anticonvulsant activity against PTZ induced atacks at 100 mg/kg dose; type: functional
[20] = target: T1, GABA-A receptor; anion channel (Bos taurus); experiment: The GABA ratio (GR) = IC50 compound + 10 uM GABA, performed in five independent experiments was calculated for the compound.; type: protein-complex assay
Summary of the method: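 [3H]Ro15-1788 displacement from GABA-depleted bovine cortex membranes (0.2 nM ligand, 90 min, 0 °C, Tris-citrate pH 7.4). IC50 measured without and with 10 μM GABA and the ratio taken; five independent experiments.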

Mus musculus [21] = experiment: Antianxiety activity was measured based on light/dark box thus calculated % time in light of mice at 30 mg/kg dose; type: functional; summary of the method: as §4
Mus musculus [22] = experiment: Anticonvulsant activity against PTZ induced atacks at 30 mg/kg dose; type: functional
Mus musculus [23] = experiment: Antianxiety activity was measured based on light/dark box thus calculated no of crosses of mice at 100 mg/kg dose Flumazenil and 1 mg/kg Diazepam; type: functional
Mus musculus [24] = experiment: Muscle relaxant effect measured by rotarod test at 100 mg/kg dose Flumazenil and 0.3 mg/kg Diazepam; type: functional
Mus musculus [25] = experiment: Antianxiety activity was measured based on light/dark box thus calculated % time in light of mice at 100 mg/kg dose Flumazenil and 1 mg/kg Diazepam; type: functional
Mus musculus [26] = experiment: Anticonvulsant activity against PTZ induced atacks at 100 mg/kg dose Flumazenil and 0.3 mg/kg Diazepam; type: functional
Summary of the method: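 Male Swiss-Webster mice (22–26 g) received drug in 1% CMC (10 mL/kg) 30 min before the test, or flumazenil 40 min before. Pentylenetetrazole was then given at 75 mg/kg sc, and generalized tonic-clonic seizures were scored over the following 30 min. The incidence of non-convulsing mice was analysed by χ² test.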

Mus musculus [27] = experiment: (§7) Anticonvulsant activity against MES-induced hindlimb extension at 300 mg/kg dose; type: functional
Mus musculus [28] = experiment: Antianxiety activity was measured based on light/dark box thus calculated no of crosses of mice at 3 mg/kg dose; type: functional; summary of the method: as §4
Mus musculus [29] = experiment: as §7; type: ADME, organism-based; design: dose 300 mg/kg; conditions: in vivo; summary of the method: as §5
Mus musculus [30] = experiment: Muscle relaxant effect measured by rotarod test at 30 mg/Kg dose in mice; type: functional; summary of the method: as §6
Mus musculus [31] = experiment: Antianxiety activity was measured based on light/dark box thus calculated % time in light of mice at 3 mg/kg dose; type: functional; summary of the method: as §4
Mus musculus [32] = experiment: Anticonvulsant activity against PTZ induced atacks at 300 mg/kg dose; type: functional
Mus musculus [33] = experiment: Antianxiety activity was measured based on light/dark box thus calculated % time in light of mice at 10 mg/kg dose; type: functional; summary of the method: as §4
Mus musculus [34] = experiment: Antianxiety activity was measured based on light/dark box thus calculated no of crosses of mice at 10 mg/kg dose; type: functional; summary of the method: as §4
Mus musculus [35] = experiment: (§8) Anticonvulsant activity against MES-induced hindlimb extension at 10 mg/kg dose; type: functional
Mus musculus [36] = experiment: as §8; type: ADME, organism-based; design: dose 10 mg/kg; conditions: in vivo; summary of the method: as §5
Mus musculus [37] = experiment: Muscle relaxant effect measured by rotarod test at 10 mg/Kg dose in mice; type: functional; summary of the method: as §6
Mus musculus [38] = experiment: Anticonvulsant activity against PTZ induced attacks at 10 mg/kg dose; type: functional

With CN1C(=O)CN=C(c2ccccc2)c2cc(Cl)ccc21.[O-][n+]1nc2c(-c3cccs3)cnn2c2cc(Cl)ccc21 the No. of crosses (Mus musculus [1]) was 26.6, the No. of falls (Mus musculus [2]) was 0.5 and the No. of falls (Mus musculus [3]) was 0.17. For the same compound, the Time in flight (Mus musculus [4]) was 130.9%, the Atttacks (Mus musculus [5]) was 50% and the Atttacks (Mus musculus [6]) was 100%.
Compound Clc1ccc2nnc3c(-c4cccs4)cnn3c2c1 has an inhibition [7] of 66%.
Compound CCOC(=O)c1cnn2c1n[n+]([O-])c1ccc(Cl)cc12 has a Ki [8] of 35 nM, an inhibition [9] of 99.8% and an Extension (Mus musculus [10]) of 0%. It also gave an Extension (Mus musculus [11]) of 0%, a No. of crosses (Mus musculus [12]) of 15.2 and a No. of crosses (Mus musculus [13]) of 19.1. For the same compound, the Lethality (Mus musculus [14]) was 0%, the No. of falls (Mus musculus [15]) was 0.5 and the Lethality (Mus musculus [16]) was 22.2%. The No. of falls (Mus musculus [17]) was 0.33, the Time in flight (Mus musculus [18]) was 124.6% and the Atttacks (Mus musculus [19]) was 28.1%. It also gave a GR [20] of 1.91, a Time in flight (Mus musculus [21]) of 106.2% and an Atttacks (Mus musculus [22]) of 15%.
Compound CN(C)/C=N/C(=O)c1cnn2c1n[n+]([O-])c1ccc(Cl)cc12 has an inhibition [9] of 48.9%.
CCOC(=O)c1ncn2c1CN(C)C(=O)c1cc(F)ccc1-2.CN1C(=O)CN=C(c2ccccc2)c2cc(Cl)ccc21 was tested, and the No. of crosses (Mus musculus [23]) was 18.6, the No. of falls (Mus musculus [24]) was 0.46 and the Time in flight (Mus musculus [25]) was 104.1%. For the same compound, the Atttacks (Mus musculus [26]) was 14.2%.
C/C(=N\C(=O)c1cnn2c1n[n+]([O-])c1ccc(Cl)cc12)N(C)C gave an inhibition [9] of 58.5%.
Work on Cc1nc(-c2cnn3c2n[n+]([O-])c2ccc(Cl)cc23)nn1C yielded an inhibition [9] of 0%.
[O-][n+]1nc2c(-c3cccs3)cnn2c2cc(Cl)ccc21 was tested, and the Ki [8] was 10.3 nM, the inhibition [9] was 82% and the Extension (Mus musculus [10]) was 0%. For the same compound, the Extension (Mus musculus [11]) was 0%, the Extension (Mus musculus [27]) was 0% and the No. of crosses (Mus musculus [12]) was 18.4. For the same compound, the No. of crosses (Mus musculus [28]) was 15, the No. of crosses (Mus musculus [13]) was 17.6 and the Lethality (Mus musculus [14]) was 20%. It also gave a No. of falls (Mus musculus [15]) of 0.08, a Lethality (Mus musculus [16]) of 18.2% and a Lethality (Mus musculus [29]) of 8.3%. It also gave a No. of falls (Mus musculus [30]) of 0, a No. of falls (Mus musculus [17]) of 0.2 and a Time in flight (Mus musculus [18]) of 114.5%. The Time in flight (Mus musculus [31]) was 88.9%, the Atttacks (Mus musculus [19]) was 16.6% and the Atttacks (Mus musculus [32]) was 12.5%. It also gave a GR [20] of 1.54, a Time in flight (Mus musculus [33]) of 122.2% and a Time in flight (Mus musculus [21]) of 11.5%. It also gave an Atttacks (Mus musculus [22]) of 10% and a No. of crosses (Mus musculus [34]) of 20.
With [O-][n+]1nc2c(-c3ccsc3)cnn2c2cc(Cl)ccc21 the Ki [8] was 36.3 nM, the inhibition [9] was 100% and the Extension (Mus musculus [35]) was 14.3%. The Extension (Mus musculus [10]) was 27.3%, the Extension (Mus musculus [11]) was 33.3% and the No. of crosses (Mus musculus [12]) was 15.3. For the same compound, the No. of crosses (Mus musculus [13]) was 19, the Lethality (Mus musculus [36]) was 28.6% and the Lethality (Mus musculus [14]) was 18.2%. For the same compound, the No. of falls (Mus musculus [37]) was 0.43, the No. of falls (Mus musculus [15]) was 0.15 and the Lethality (Mus musculus [16]) was 22.2%. For the same compound, the No. of falls (Mus musculus [30]) was 0.08, the Time in flight (Mus musculus [18]) was 107.4% and the Atttacks (Mus musculus [19]) was 46.1%. It also gave an Atttacks (Mus musculus [38]) of 18.2%, a GR [20] of 1.23 and a Time in flight (Mus musculus [33]) of 94.2%. For the same compound, the Time in flight (Mus musculus [21]) was 104.3%, the Atttacks (Mus musculus [22]) was 61.5% and the No. of crosses (Mus musculus [34]) was 16.3.
In the case of O=CNC(=O)c1cnn2c1n[n+]([O-])c1ccc(Cl)cc12, the Ki [8] is reported as 844 nM, the inhibition [9] is reported as 85.5% and the Ratio [20] is reported as 2.07.
Compound Cn1cnc(-c2cnn3c2n[n+]([O-])c2ccc(Cl)cc23)n1 has an inhibition [9] of 0%.
